Measured values collected from several papers.
Lines come from different studies, so protocols differ.
Target: Ephrin type-A receptor 7 (EPHA7, Homo sapiens, UniProt Q15375)

Compound	test	setting	quantity	result
Cc1c(C(=O)O)cc(-c2ccc(C3CCNCC3)cc2)c2ccc(-c3ccc(C(F)(F)F)cc3)cc12	cell-free assay, competition with immobilised ligand	1 µM	remaining binding	100%
Cc1ccc(C(=O)NCc2ccsc2)cc1C#Cc1cn(C(C)C)c2ncnc(N)c12	enzyme activity, inhibitor	1 µM	activity vs control	21%
CC(C)(C)c1nc(-c2cccc(NS(=O)(=O)c3c(F)cccc3F)c2F)c(-c2ccnc(N)n2)s1	enzyme activity, inhibitor, radiometric	1 µM	remaining activity	102%
Cc1ccc(C(=O)Nc2ccc(CN3CCN(C)CC3)c(C(F)(F)F)c2)cc1C#Cc1cnc2cccnn12	cell-free assay	23.5 nM	remaining signal	81%
CCN(CC)CCNC(=O)c1c(C)[nH]c(/C=C2\C(=O)Nc3ccc(F)cc32)c1C	enzyme activity, inhibitor	10 µM	inhibition	78%
O=C(NCc1ncc(C(F)(F)F)cc1Cl)c1ccc2c(c1)C1(CCS(=O)(=O)CC1)[C@H](C1CC1)N2S(=O)(=O)c1ccc(F)cc1	cell-free assay, competition with immobilised ligand	1 µM	remaining binding	100%
O=C(Nc1cnn(-c2csc(C(=O)NC3COC3)c2)c1)Nc1c(F)cccc1Cl	enzyme activity, inhibitor	5 µM	remaining activity	91.2%
CCCS(=O)(=O)Nc1ccc(F)c(C(=O)c2c[nH]c3ncc(-c4ccc(Cl)cc4)cc23)c1F	enzyme activity, inhibitor	1 µM	inhibition	< 10%
COc1ccc2c(c1)O[C@@H](c1ccc(OC)c(OC)c1)C[C@H]2NC(=O)C1(c2ccc3c(c2)OC(F)(F)O3)CC1	cell-free assay, competition with immobilised ligand	1 µM	remaining binding	86%
CNC(=O)c1cc(Oc2ccc(NC(=O)Nc3ccc(Cl)c(C(F)(F)F)c3)cc2)ccn1	enzyme activity, inhibitor	10 µM	inhibition	90%
CCN(CC)c1ccc(C2=NNC(=O)CC2C)cc1[N+](=O)[O-] (stereo not drawn)	enzyme activity, inhibitor	10 µM	remaining activity	91%
COc1cc(Cl)c(C(=O)N[C@@H](CN[C@H]2CC[C@@H](N)CC2)Cc2ccc(C#N)cc2)cc1-c1ccc(CN[C@H](C)c2ccc(C)cc2)o1	enzyme activity, inhibitor	1 µM	remaining activity	105%
Cc1cc(NC(=O)c2cccc3cc(-c4cccc5[nH]nc(N)c45)ccc23)ccc1F	enzyme activity, inhibitor	0.1 µM	activity vs control	96%
Cc1ccc(Nc2nccc(N(C)c3ccc4c(C)n(C)nc4c3)n2)cc1S(N)(=O)=O	enzyme activity, inhibitor	0.3 µM	inhibition	1%
CC/C(=N\NC(=O)NCc1cccc(O)c1)c1ccc(O)c(C)c1O	enzyme activity, inhibitor	0.1 µM	inhibition	-0.5%
O=C(NS(=O)(=O)c1ccc(NCC2CCOCC2)c([N+](=O)[O-])c1)c1ccc(N2CCN(Cc3ccc(C(F)(F)F)cc3-c3ccc(Cl)cc3)CC2)cc1Oc1cnc2[nH]ccc2c1	cell-free assay, competition with immobilised ligand	1 µM	remaining binding	88%
c1ccc(CNc2nc(N3CCOc4ccccc43)nc3c2CCCC3)cc1	target engagement in cells, inhibitor, chemoproteomics	20 mM	inhibition	12%
CC(=O)C1=C(C)N(c2cccc(C(F)(F)F)c2)C(=O)N[C@@H]1c1ccc(C#N)nc1	cell-free assay, competition with immobilised ligand	1 µM	remaining binding	100%
CCCOc1ccc(OC)c(F)c1C(=O)c1ccc(C(=O)N[C@@H]2CNC[C@H]2NC(=O)c2ccc3[nH]ncc3c2)cc1	enzyme activity, inhibitor	10 µM	remaining activity	29%
CO[C@@H](C)c1c(Nc2ccc([C@@H](N(C)C(=O)C3CCS(=O)(=O)CC3)C(F)(F)F)cc2)cnc2cc(Cl)nn12	cell-free assay, competition with immobilised ligand	1 µM	remaining binding	87%
N#CCCc1ccc2c(c1)-c1[nH]c3ccc([N+](=O)[O-])cc3c1CC(=O)N2	cell-free assay	0.5 µM	remaining signal	95.3%
